p-CIP stab down: p/CIP protein destabilization; F442A p/CIP-EGFP cells, EGFP fluorescence, 16 h; decrease of EGFP signal, % at 10 µM; 0.01% of 290,000 active; AID 1984;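 active means EGFP signal decrease of at least 30% at 10 µM or well 3 SD below plate mean, unless failing retest; inactive means the rest, including hits failing retest or dose response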
UBC13 polyUb: inhibitors of human UBC13 polyubiquitin chain formation; inhibition, % at 20 µM; P61088; 0.47% of 330,000 active; TR-FRET; in the data active means inhibition above about 45%, passing the limit was not always enough; inconclusive means no clear call, values can overlap the other calls
Target sequence (P61088 whole entry, looked up): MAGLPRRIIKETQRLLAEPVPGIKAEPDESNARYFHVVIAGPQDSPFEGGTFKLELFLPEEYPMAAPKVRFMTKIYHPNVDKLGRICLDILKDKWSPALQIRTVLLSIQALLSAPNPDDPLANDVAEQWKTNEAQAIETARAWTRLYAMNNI
T cruzi repl: T. cruzi replication inhibition; T. cruzi beta-gal in NIH3T3, luminescence, 90 h; inhibition, % (concentration not given with the values); 1.4% of 300,000 active; AID 1885;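 active means mean inhibition across valid replicates above about 55%, limit read from the data; inconclusive means mean below that limit but half or more replicates reach it; inactive means mean below it, under half of replicates reach it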;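 further: signal also drops with host cell toxicity which is not excluded here; higher percent means less beta-gal luminescence so fewer parasites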
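Read-out: Parasite load inhibition, % | Test system: Mouse NIH/3T3 fibroblasts infected with β-gal-expressing T. cruzi Tulahuen C4 | Amount: 5,000 cells/well | Medium: DMEM, 2% fetal bovine serum | Signal: GalScreen β-gal luminescence, detergent lysis, 60 min | Timing: 3 h attach, ≥90 h co-culture | Also added: Tulahuen C4 trypomastigotes, 5000/well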
AI-2 QS modul: Vibrio harveyi AI-2 quorum sensing modulation; Vibrio harveyi JMH597 AI-2 luminescence/OD600 ratio, 9 h; active compounds read low; strain lacks LuxN and CqsS sensors; 0 = neutral-control median; activity change, % at 7.5 µM; 0.4% of 300,000 active; in the data active means activity change below about -75%, passing the limit was not always enough; inconclusive means no clear call, values can overlap the other calls;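 further: luminescence divided by OD600 gain over 9 h not by final OD600 alone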
PP1 counter: PP1-alpha (human) inhibition in PP5 counter-screen; purified PP1alpha, OMFP fluorescence; inhibition, % at 6.7 µM; P62136; 0.9% of 320,000 active; AID 2235;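 active means inhibition above the mean inhibition of all tested compounds plus 3 SD, computed separately for each screening campaign, cut at about 15% in these data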
Target sequence (P62136 whole entry, looked up): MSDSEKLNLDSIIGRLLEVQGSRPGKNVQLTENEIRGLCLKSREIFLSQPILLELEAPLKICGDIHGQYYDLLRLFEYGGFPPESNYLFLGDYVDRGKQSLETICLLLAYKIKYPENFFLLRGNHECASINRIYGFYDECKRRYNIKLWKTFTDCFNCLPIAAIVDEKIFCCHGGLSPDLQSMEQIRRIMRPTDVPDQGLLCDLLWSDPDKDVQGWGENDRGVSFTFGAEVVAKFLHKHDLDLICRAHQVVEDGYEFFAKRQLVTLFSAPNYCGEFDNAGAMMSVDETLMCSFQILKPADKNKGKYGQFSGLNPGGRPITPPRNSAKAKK
Hits are given with their value; 0 = inactive; ? = inconclusive; - = no result shown. Only some compounds are listed: those with a hit (about 2.8% of all), similar ones and a draw of the others.

SMILES | p-CIP stab down | UBC13 polyUb | T cruzi repl | AI-2 QS modul | PP1 counter
O=[N+]([O-])c1ccc(C2CCCC/C2=N/OCc2ccc(F)cc2)c([N+](=O)[O-])c1 (stereo unspecified) | 0 | 0 | 61 | 0 | 0
CCOC(=O)c1ccc(NC(=O)CCc2ccc(CC)o2)cc1 | 0 | 0 | 0 | 0 | 0
Cc1ccc(NC(=S)N(CCCN2CCOCC2)Cc2cccnc2)cc1C | 0 | 0 | 68 | 0 | 0
Cc1sc(NC(=O)Cc2ccc3c(c2)OCO3)nc1-c1ccc2c(c1)CCN2C(=O)c1cccc(F)c1 | 0 | 0 | 0 | 0 | 0
CN1CCN(S(=O)(=O)c2cnccc2N2CCN(c3cccc(Cl)c3)CC2)CC1 | 0 | 0 | 56 | 0 | 0
Oc1ccccc1/C=N/Nc1nc2ccccc2o1 | 0 | 0 | 55.6 | 0 | 0
CCOc1ccc(C(=O)N/N=C/c2ccc(-c3ccc(S(=O)(=O)Nc4ncccn4)cc3)o2)cc1 | 0 | 0 | 0 | 0 | 0
O=C(Nc1ccc(F)cc1)Nc1nnc(Cc2ccccc2)s1 | 0 | 0 | 0 | 0 | 17
CC(OC(=O)c1ccncc1)C(=O)Nc1ccc([N+](=O)[O-])cc1Cl (stereo unspecified) | 0 | 0 | 0 | 0 | 0
O=C(CN(c1ccc(Br)cc1)S(=O)(=O)c1ccc(Cl)c([N+](=O)[O-])c1)NCCc1ccccc1 | 0 | 0 | 75.0 | 0 | 0
C/C(CC(=O)NCc1ccco1)=N\NC(=O)CC#N | 0 | 0 | 0 | 0 | 0
Cc1ccc(OCCn2c(C)c(/C=N/n3cnnc3)c3ccccc32)cc1 | 0 | 0 | 0 | 0 | 0
CC(C)(C)c1csc(N/N=C/c2ccc(O)cc2)n1 | 0 | 0 | 0 | 0 | 0
OC(COc1ccc(OCc2ccccc2)cc1)CN1CCCCC1 (stereo unspecified) | 0 | 0 | 56.5 | 0 | 0
CC(C)c1ccc(CN(C(=O)/C=C/c2ccco2)C2CCS(=O)(=O)C2)cc1 (stereo unspecified) | 0 | 0 | 0 | 0 | 0
CCOC(=O)c1c(C)[nH]c(C)c1C(=O)COC(=O)COc1ccc(Cl)c(C)c1 | - | 0 | - | - | -
COc1cccc(NC(=O)CN(C)C(=O)c2ccc(OCc3ccccc3)c(OC)c2)c1 | - | 0 | 0 | 0 | 0
Nc1ncc2c(n1)-c1cc(Cl)ccc1SC2 | 0 | 0 | 72 | 0 | 0
C[C@@H](NCCc1ccc(O)cc1)[C@@H](O)c1ccc(O)cc1 | - | 0 | 0 | 0 | 0
O=C(NC(Cc1c[nH]c2ccccc12)C(=O)O)/C(=C\c1ccc2c(c1)OCO2)NC(=O)c1ccccc1 (stereo unspecified) | 0 | 0 | 0 | 0 | 0
CC(C)(C)n1ncc2c(=O)n(Cc3ccccc3Br)cnc21 | - | 0 | - | - | 0
COc1cccc(NC(=O)CN(C)C(=O)c2cc(-c3ccccc3)nn2-c2ccccc2)c1 | - | 0 | - | - | -
CCOc1cc(/C=N/NC(=O)C(=O)NCc2cccnc2)ccc1O | 0 | 0 | 0 | 0 | 0
Cc1ccc(S(=O)(=O)c2nc(NCc3ccc4c(c3)OCO4)sc2Cl)cc1 | 0 | 0 | 61 | 0 | 0
CCCN(CC#CC(O)(c1ccccc1)c1cccnc1)CCC (stereo unspecified) | 0 | 0 | 65 | 0 | 0
SMILES | p-CIP stab down | UBC13 polyUb | T cruzi repl | AI-2 QS modul | PP1 counter
Cc1nnsc1C(=O)N1CCC(CO)(Cc2ccccc2Cl)CC1 | 0 | 0 | 0 | 0 | 0
c1ccc(-c2ccc(-n3ccnc3)cc2)cc1 | 0 | 0 | 56 | 0 | 0
O=C(Nc1cc(Sc2nc3ccccc3s2)cc([N+](=O)[O-])c1)c1ccccc1 | 0 | 0 | 56.0 | 0 | 0
CC(=O)c1cccc(NC(=O)CSc2nc(N3CCOCC3)nc(N3CCOCC3)n2)c1 | 0 | 0 | 0 | 0 | 0
Cc1cccc(C(=O)Oc2ccc3ccc(O)cc3c2)c1 | 0 | 0 | 0 | 0 | 0
OC(COc1ccc(OCC(O)CN2CCN(Cc3ccccc3)CC2)cc1)CN1CCN(Cc2ccccc2)CC1 (stereo unspecified) | - | 0 | 65.2 | 0 | 0
COc1ccc(OC)c(NC(=O)CSc2nnc(-c3ccco3)n2-c2ccccc2)c1 | 0 | 0 | 0 | 0 | 0
COc1ccc(F)cc1C(=O)C1CCCN(Cc2cnc(N3CCCC3)s2)C1 (stereo unspecified) | 0 | 0 | 57 | 0 | 0
CC(=O)NCCC(=O)Nc1cc(S(=O)(=O)N2CCCCC2)ccc1N1CCN(C)CC1 | - | 0 | 75.8 | 0 | 0
OC(COc1ccccc1F)CN1CCC(Cc2ccccc2)CC1 (stereo unspecified) | 0 | 0 | 0 | 0 | 0
CCOc1ccc(CNc2ccc(N3CCN(Cc4ccccc4)CC3)cc2)cc1 | 0 | 0 | 0 | 0 | 0
CCOc1cc(/C=C(\C#N)C(=O)Nc2cccc(C(=O)O)c2)cc(Br)c1OC(=O)c1ccc(OC)cc1 | 0 | 0 | 0 | 0 | 17
CC(C)(C)c1cc(Cl)c(O)c(NC(=S)NC(=O)c2cccnc2)c1 | 0 | 0 | 70.2 | 0 | 0
CCC(C)NCCOCCOc1ccc(F)cc1 (stereo unspecified) | 0 | 0 | 55.0 | 0 | 0
CCn1c(SCC(=O)Nc2ccc(Br)cn2)nnc1C1CC1 | 0 | 0 | 0 | 0 | 0
N=c1c2c(n(Cc3ccc(Cl)cc3)c3c1CCC3)CCC2 | 0 | 0 | 79 | 0 | 0
Cn1c(N2CCOCC2)c(/C=N/OC(=O)c2ccc(F)cc2)c2ccccc21 | 0 | 0 | 65 | 0 | 0
CCCCn1c(N)c(N(CC(C)C)C(=O)COC(=O)Cc2cccc(OC)c2)c(=O)[nH]c1=O | - | 0 | 0 | 0 | 0
O=C(CCC(=O)c1ccc(Br)cc1)Nc1ccc(F)cc1 | 0 | 0 | 0 | 0 | 0
COc1ccc2nc(C)cc(Nc3ccc(N4CCOCC4)cc3)c2c1 | 0 | 0 | 60.6 | 0 | 0
CC(C)CN(C(=O)c1ccc([N+](=O)[O-])s1)c1c(N)n(Cc2ccccc2)c(=O)[nH]c1=O | - | 0 | 64 | - | 0
CCOc1ccc(CNc2ccc(N3CCCC3)cc2)cc1 | 0 | 0 | 0 | 0 | 16
COc1ccc(C2CC(=O)N(CCCN(C)CCc3ccc(OC)c(OC)c3)C2)cc1 (stereo unspecified) | 0 | 0 | 64 | 0 | 0
Cn1c(N2CCOCC2)c(/C=N/OC(=O)c2cccnc2Cl)c2ccccc21 | 0 | - | 0 | 0 | -
COc1ccccc1C1NC=C([N+](=O)[O-])C=C1[N+](=O)[O-] (stereo unspecified) | 0 | 0 | 78 | 0 | 0
SMILES | p-CIP stab down | UBC13 polyUb | T cruzi repl | AI-2 QS modul | PP1 counter
O=C(NNS(=O)(=O)c1ccccc1)c1ccc(S(=O)(=O)N2CCCCC2)cc1 | 0 | 0 | 0 | -95.6 | 0
C/C(=N\NC(=O)COc1ccccc1-c1ccccc1)c1ccccn1 | 0 | 0 | 71 | 0 | 0
Cc1cc(C)c2sc(N(CCCN(C)C)C(=O)c3ccc(Br)s3)nc2c1 | 0 | 0 | 0 | 0 | 0
COc1cccc(N/N=C/c2cccc(Br)c2O)c1 | 0 | 0 | 65 | 0 | 0
CCCCN(C(=O)c1cccc(N2C(=O)c3ccccc3C2=O)c1)c1c(N)n(CC(C)C)c(=O)[nH]c1=O | - | 0 | - | - | 0
O=C(Nc1ccnn1C1CCN(C(=O)c2cc(Cl)ccc2F)CC1)C1CCOC1 (stereo unspecified) | 0 | 0 | 0 | 0 | 0
